From ChEMBL document CHEMBL4613285 (ACS Med Chem Lett, 2020)
The source made the active and inactive calls. The rule behind the calls is not given here.

Key:
[1] = target: T1, Protein deacetylase HDAC6 (Mus musculus, UniProt Q9Z2V5); assay: Inhibition of HDAC6 in mouse N2A cells assessed as increase in alpha tubulin acetylation; format: cell-based
T1 sequence (Q9Z2V5 whole entry): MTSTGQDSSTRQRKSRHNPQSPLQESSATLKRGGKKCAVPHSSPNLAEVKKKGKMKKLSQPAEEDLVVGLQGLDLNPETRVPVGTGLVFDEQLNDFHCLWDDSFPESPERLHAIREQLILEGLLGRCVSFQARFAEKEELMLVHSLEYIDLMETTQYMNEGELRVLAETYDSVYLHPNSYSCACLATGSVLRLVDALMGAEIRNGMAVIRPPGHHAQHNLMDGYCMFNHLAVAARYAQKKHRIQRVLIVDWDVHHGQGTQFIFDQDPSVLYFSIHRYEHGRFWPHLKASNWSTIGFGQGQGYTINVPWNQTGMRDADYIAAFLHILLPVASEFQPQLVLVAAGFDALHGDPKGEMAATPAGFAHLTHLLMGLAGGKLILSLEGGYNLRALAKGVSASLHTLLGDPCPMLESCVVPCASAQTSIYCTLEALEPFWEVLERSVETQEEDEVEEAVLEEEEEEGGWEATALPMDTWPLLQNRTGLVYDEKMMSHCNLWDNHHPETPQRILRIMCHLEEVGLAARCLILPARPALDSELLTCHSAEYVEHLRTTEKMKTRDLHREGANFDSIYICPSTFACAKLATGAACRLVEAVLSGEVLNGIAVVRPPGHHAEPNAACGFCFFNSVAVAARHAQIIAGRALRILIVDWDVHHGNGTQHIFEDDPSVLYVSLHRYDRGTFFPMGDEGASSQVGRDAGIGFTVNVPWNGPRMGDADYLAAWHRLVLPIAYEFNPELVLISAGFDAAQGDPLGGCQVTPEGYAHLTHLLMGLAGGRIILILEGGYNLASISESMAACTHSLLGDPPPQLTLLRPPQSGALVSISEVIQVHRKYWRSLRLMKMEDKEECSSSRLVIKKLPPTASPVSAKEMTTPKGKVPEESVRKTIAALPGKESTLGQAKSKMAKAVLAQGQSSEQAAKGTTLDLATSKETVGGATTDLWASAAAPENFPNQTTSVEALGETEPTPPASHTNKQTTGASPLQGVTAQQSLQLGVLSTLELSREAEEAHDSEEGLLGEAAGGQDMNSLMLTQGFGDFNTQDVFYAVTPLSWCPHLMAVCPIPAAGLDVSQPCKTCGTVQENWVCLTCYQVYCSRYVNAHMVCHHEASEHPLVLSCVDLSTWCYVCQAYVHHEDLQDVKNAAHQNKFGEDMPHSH
In short: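 N2a cells; α-tubulin acetylation read out; 10-dose EC50 mode, singlet, 3-fold serial dilutions from 100 μM top concentration.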

[2] = target: Histone deacetylase 1 (Mus musculus, UniProt O09106); assay: Inhibition of HDAC1 in mouse N2A cells; format: cell-based
[3] = target: T1, Protein deacetylase HDAC6; assay: Inhibition of HDAC6 in mouse N2A cells; format: cell-based
[4] = species on record: Mus musculus; assay: Selectivity index, ratio of IC50 for HDAC1 in mouse N2A cells to IC50 for HDAC6 in mouse N2A cells; format: cell-based
[5] = system: MDR1; assay: Efflux ratio of permeability in MDCK-MDR1 cells; format: ADME, cell-based, Canis lupus familiaris; details: dog
[6] = Drug concentration in CD-1 mouse brain at 3 mg/kg, iv measured at 8 mins; format: ADME, organism-based; details: read-out: Ct
In short: (§1)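 Male CD1 mice (n=2) dosed IV at 3 mg/kg; brain and plasma sampled at 8 and 60 min; values reported as mean ± standard error.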

[7] = Drug concentration in CD-1 mouse brain at 3 mg/kg, iv measured at 60 mins; format: ADME, organism-based; details: read-out: Ct; in short: as §1
[8] = Drug concentration in CD-1 mouse plasma at 3 mg/kg, iv measured at 8 mins; format: ADME, organism-based; in short: as §1
[9] = Drug concentration in CD-1 mouse plasma at 3 mg/kg, iv measured at 60 mins; format: ADME, organism-based; in short: as §1
[10] = Ratio of drug level in brain to plasma in CD-1 mouse at 3 mg/kg, iv measured after 8 mins; format: ADME, organism-based; details: brain and plasma, read-out: BPR; in short: as §1
[11] = Ratio of drug level in brain to plasma in CD-1 mouse at 3 mg/kg, iv measured after 60 mins; format: ADME, organism-based; details: brain and plasma, read-out: BPR; in short: as §1
[12] = target: T2, Protein deacetylase HDAC6 (Mus musculus) (UniProt Q9Z2V5); assay: In vivo inhibition of HDAC6 in C57BL/6 mouse cortex assessed as increase in alpha tubulin acetylation at 20 mg/kg, ip administered bid with interval of 4 hrs and measured after 1.5 hrs of last dosage by Western blot analysis; format: functional, organism-based
T2 sequence (whole entry): T1 sequence (Q9Z2V5 whole entry)
In short: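 Adult male C57BL/6 mice got two IP injections of 20 mg/kg, 4 h apart, and were killed 1.5 h after the second. Cortical homogenates were Western blotted (n = 3–4 per group) for acetylated α-tubulin/total tubulin densitometric ratio, normalized to vehicle-treated baseline (100%). Mean and standard deviation are reported; significance versus vehicle at p < 0.05 or p < 0.01.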

[13] = Ratio of drug level in brain to plasma in C57BL/6 mouse at 3 mg/kg, iv measured after 8 mins by LC-MS/MS analysis; details: brain and plasma
[14] = system: MDR1; assay: Efflux ratio of apparent permeability from basolateral to apical over apical to basolateral side in MDCK-MDR1 cells incubated for 2 hrs by LC-MS/MS analysis; details: dog
[15] = Metabolic stability in mouse plasma assessed as half life; format: ADME, cell-free
[16] = Metabolic stability in mouse liver microsomes assessed as half life; format: ADME, Microsome
[17] = Half life in CD-1 mouse at 3 mg/kg, iv; format: ADME, organism-based; details: in vivo
[18] = Initial plasma concentration in CD-1 mouse at 3 mg/kg, iv measured at 0 mins; format: ADME, organism-based
In short: (§2)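 Plasma PK in male CD1 mice (n=3, mean) after 3 mg/kg IV; vehicle 5% DMSO in 10% HP-β-CD in saline, pH adjusted with HCl; C0, C1h and Vss derived from plasma profile.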

[19] = Plasma concentration in CD-1 mouse at 3 mg/kg, iv measured at 1 hr; format: ADME, organism-based; in short: as §2
[20] = AUC in CD-1 mouse at 3 mg/kg, iv; format: ADME, organism-based; details: in vivo
[21] = Volume of distribution at steady state in CD-1 mouse at 3 mg/kg, iv; format: ADME, organism-based; details: in vivo; in short: as §2
[22] = Half life in CD-1 mouse at 30 mg/kg, po; format: ADME, organism-based; details: in vivo
[23] = Initial plasma concentration in CD-1 mouse at 30 mg/kg, po measured at 0 mins; format: ADME, organism-based; details: read-out: C0
In short: (§3)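 Plasma PK in male CD1 mice (n=3, mean) after 30 mg/kg oral dosing; formulation 5% DMSO in 10% HP-β-CD in saline, pH adjusted with HCl; C0 and C1h from plasma profile.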

[24] = Plasma concentration in CD-1 mouse at 30 mg/kg, po measured at 1 hr; format: ADME, organism-based; in short: as §3
[25] = AUC in CD-1 mouse at 30 mg/kg, po; format: ADME, organism-based; details: in vivo
[26] = Oral bioavailability in CD-1 mouse at 30 mg/kg; format: ADME, organism-based; details: in vivo
[27] = Protein binding in mouse plasma; format: ADME, cell-free; details: read-out: PPB (converted)
[28] = Protein binding in mouse plasma assessed as unbound fraction measured at initial point; format: ADME, cell-free
In short: (§4)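 Unbound plasma level derived from total concentrations predicted for 10 mg/kg IP using IV PK data, corrected by measured mouse plasma protein binding; given at initial point and 1 h.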

[29] = Protein binding in mouse plasma assessed as unbound fraction measured at 1 hr; format: ADME, cell-free; in short: as §4
[30] = Protein binding in mouse brain homogenate; format: ADME, tissue-based; details: read-out: PB (converted)
[31] = Free drug concentration in mouse brain at 25 mg/kg measured at 8 mins; format: ADME, organism-based; details: in vivo
In short: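 Free brain exposure calculated for 25 mg/kg from brain PK at 8 min and brain homogenate binding.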

[32] = Metabolic stability in mouse Hepatocyte assessed as half life; format: ADME, cell-based; details: hepatocytes

Histone deacetylase 1, sequence (O09106 whole entry): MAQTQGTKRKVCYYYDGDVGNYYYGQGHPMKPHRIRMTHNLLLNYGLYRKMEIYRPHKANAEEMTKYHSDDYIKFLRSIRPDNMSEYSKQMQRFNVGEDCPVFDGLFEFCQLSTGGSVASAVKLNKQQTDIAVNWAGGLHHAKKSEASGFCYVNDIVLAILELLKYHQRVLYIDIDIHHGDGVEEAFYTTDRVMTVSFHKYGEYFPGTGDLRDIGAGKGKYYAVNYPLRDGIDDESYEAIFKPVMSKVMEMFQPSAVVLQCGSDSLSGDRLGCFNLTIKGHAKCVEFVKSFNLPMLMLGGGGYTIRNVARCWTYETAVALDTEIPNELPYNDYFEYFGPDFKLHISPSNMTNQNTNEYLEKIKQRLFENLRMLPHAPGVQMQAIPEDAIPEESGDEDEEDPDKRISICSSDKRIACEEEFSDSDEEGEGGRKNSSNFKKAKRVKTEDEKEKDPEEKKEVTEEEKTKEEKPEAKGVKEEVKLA

Row | EC50 [1] [nM] | IC50 [2] [µM] | IC50 [3] [nM] | efflux ratio [5] | concentration at 8 min [6] [ng/g] | concentration at 1 h [7] [ng/g] | concentration at 8 min [8] [ng/mL] | concentration at 1 h [9] [ng/mL] | Kp at 8 min [10] | Kp at 1 h [11] | Activity [12] | Compound | Ratio IC50 [4] | other results
1 | 932 | 6.86 | 45.5 | 0.51 | 354 | 30.5 | 345 | 6 | 1.03 | 5.08 | Active | O=C(NO)c1ccc(Cn2cccn2)cc1 | 150 | –
2 | 145 | 8.1 | 4.4 | 9.83 | 40.5 | 17.5 | 274 | 20.3 | 0.15 | 0.86 | – | CN1CCc2c(c3ccccc3n2Cc2ccc(C(=O)NO)cc2)C1 [TUBASTATIN A] | – | Kp at 8 min [13]: 0.15; efflux ratio at 2 h [14]: 9.83; half-life [15]: 30 min; half-life [16]: > 60 min; t1/2 [17]: 21 min; C0 at 0 h [18]: 1240 ng/mL; concentration at 1 h [19]: 29.7 ng/mL; AUC [20]: 227 ng·h/mL; Vdss [21]: 4.14 L/kg; half-life [22]: 51.6 min; concentration at 0 h [23]: 135 ng/mL; concentration at 1 h [24]: 41.9 ng/mL; AUC [25]: 134 ng·h/mL; bioavailability [26]: 5.9%; fraction unbound [27]: 0.34; C0(unbound) [28]: 3.77 µM; Cp(f) [29]: 0.09 µM; fraction unbound [30]: 0.094; Drug uptake(free) [31]: 0.1 µM; half-life [32]: > 60 min
3 | 250 | 5.54 | 9.7 | 1.05 | 944 | 7.6 | 152 | 0.8 | 6.21 | 9.5 | Active | O=C(NO)c1ccc(CN2CCc3ccc(F)cc32)cc1 | 571 | –
